Data taken from ChEMBL document CHEMBL1140994, “Ranking the selectivity of PubChem screening hits by activity-based protein profiling: MMP13 as a case study” (Bioorg Med Chem, 2009).
The source made the active and inactive calls. The rule behind the calls is not given here.

Biological target: Matrilysin (Homo sapiens) (UniProt P09237)
Assay: Inhibition of human recombinant MMP7 at 200 uM by HxBPyne probe-based competitive activity based protein profiling assay in presence of 5 uM HxBpane competitor
In short: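 Recombinant enzyme at 0.5 μM final in mouse liver soluble proteome (1 mg protein/mL in PBS). HxBPyne probe cocktail 0.5 μM total final, with inhibitor 200 μM or DMSO. Preincubated 30 min on ice, then UV 365 nm for 1 h on ice. Rhodamine-azide click chemistry, 1 h RT in dark. SDS-PAGE with in-gel fluorescence; band intensity given as % of DMSO control.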

Chain of Matrilysin (Homo sapiens) (P09237 whole entry): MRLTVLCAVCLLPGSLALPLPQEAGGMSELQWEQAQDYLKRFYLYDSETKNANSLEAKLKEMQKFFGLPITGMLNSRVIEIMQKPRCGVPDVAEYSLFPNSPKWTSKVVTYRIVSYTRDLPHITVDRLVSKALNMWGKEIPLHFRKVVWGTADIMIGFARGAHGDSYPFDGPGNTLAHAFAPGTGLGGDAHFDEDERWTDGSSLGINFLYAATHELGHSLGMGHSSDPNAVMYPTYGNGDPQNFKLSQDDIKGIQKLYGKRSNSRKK

| Structure (SMILES) | Activity |
| --- | --- |
| COc1ccc(CSc2nc(C)cc(O)n2)cc1 | inactive |
| Oc1nc(SCc2ccc(Cl)cc2)nc2c1CCC2 | inactive |
